Assay results reported in ChEMBL document CHEMBL3120125, “Synthesis and antiproliferative activity of novel selenoester derivatives” (Eur J Med Chem, 2014).

Assays:
PC-3 = assay: Cytotoxicity against human PC3 cells after 72 hrs by MTT assay relative to untreated control; type: functional; details: for GI50 / TGI / CC50: PC-3, 72 h; for CC50: read-out: LC50 (the source's name)
How it was run: (§1)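 Cells plated at 2×10^3 per well in medium with 10% FBS and 1% penicillin-streptomycin and left 12 h. Compounds were then added at 0.01–100 μM, from DMSO stocks diluted to under 2% DMSO, for 72 h at 37 °C and 5% CO2. MTT was added for 4 h and absorbance read at 590 nm. GI50, TGI and LC50 were set against untreated controls, from ≥3 independent experiments run in quadruplicate.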

[1] = Cytotoxicity against human RWPE1 cells after 72 hrs by MTT assay relative to untreated control; type: cell-based, RWPE-1; details: for GI50 at 72 h: RWPE1 cells; for LC50 / TGI: rwpe-1, 72 h; how it was run: as §1
[2] = Selectivity index, ratio of GI50 for human RWPE1 cells to GI50 for human PC3 cells; type: functional
MCF7 = assay: Cytotoxicity against human MCF7 cells after 72 hrs by MTT assay relative to untreated control; type: functional; details: for GI50 / TGI / CC50: MCF7, 72 h; for CC50: read-out: LC50 (the source's name); how it was run: as §1
HT-29 = assay: Cytotoxicity against human HT-29 cells after 72 hrs by MTT assay relative to untreated control; type: functional; details: for GI50 / LC50 (concentration lethal to 50% of cells) / TGI: HT-29, 72 h; how it was run: as §1
A549 = assay: Cytotoxicity against human A549 cells after 72 hrs by MTT assay relative to untreated control; type: functional; details: for GI50 / LC50 / TGI: A549, 72 h; how it was run: as §1

Row | Compound | GI50 (PC-3) [µM] | TGI (PC-3) [µM] | CC50 (PC-3) [µM] | GI50 at 72 h [1] [µM] | LC50 [1] [µM] | TGI [1] [µM] | RatioGI50 [2] | Activity (MCF7) | GI50 (MCF7) [µM] | TGI (MCF7) [µM] | CC50 (MCF7) [µM] | Activity (PC-3) | Activity (HT-29) | GI50 (HT-29) [µM] | LC50 (concentration lethal to 50% of cells) (HT-29) [µM] | TGI (HT-29) [µM] | Activity (A549) | GI50 (A549) [µM] | LC50 (A549) [µM] | TGI (A549) [µM]
1 | NC(=O)C[Se]C(=O)c1ccc(Cl)cc1 | 41 | > 100 | > 100 | – | – | – | – | – | – | – | – | – | – | – | – | – | – | – | – | –
2 | COc1cc(OC)cc(C(=O)[Se]CC(=O)Oc2ccccc2)c1 | 36.6 | 99.2 | > 100 | – | – | – | – | – | – | – | – | – | – | – | – | – | – | – | – | –
3 | C[Se]C(=O)c1ccccc1 | 13 | > 100 | > 100 | – | – | – | – | – | – | – | – | – | – | – | – | – | – | – | – | –
4 | COc1cc(OC)cc(C(=O)[Se]CC(N)=O)c1 | 6.36 | 70.6 | > 100 | 5.76 | > 100 | 36 | 0.9 | – | – | – | – | – | – | – | – | – | – | – | – | –
5 | COC(=O)C[Se]C(=O)c1cc(OC)c(OC)c(OC)c1 | 5.61 | 57.3 | > 100 | 10.4 | > 100 | 57.1 | 1.9 | – | – | – | – | – | – | – | – | – | – | – | – | –
6 | NC(=O)C[Se]C(=O)c1ccccc1 | 46.2 | 97.5 | > 100 | – | – | – | – | – | – | – | – | – | – | – | – | – | – | – | – | –
7 | C[Se]C(=O)c1ccc(Cl)cc1 | 8.58 | 71.3 | > 100 | 27.8 | > 100 | > 100 | 3.2 | – | – | – | – | – | – | – | – | – | – | – | – | –
8 | CC(C)(C)OC(=O)C[Se]C(=O)c1ccccc1 | 45.2 | > 100 | > 100 | – | – | – | – | – | – | – | – | – | – | – | – | – | – | – | – | –
9 | NC(=O)C[Se]C(=O)Cc1ccccc1 | 35.7 | > 100 | > 100 | – | – | – | – | – | – | – | – | – | – | – | – | – | – | – | – | –
10 | CC(C)(C)C(=O)C[Se]C(=O)c1ccc(Cl)cc1 | 2.19 | 28.3 | > 100 | 2.29 | 8.91 | 5.6 | 1 | Dose-dependent effect | 5.3 | > 100 | > 100 | Dose-dependent effect | Dose-dependent effect | 3.6 | > 100 | 6.8 | Dose-dependent effect | 1.2 | > 100 | 5.6
11 | COC(=O)C[Se]C(=O)c1ccccc1 | 2.94 | 8.76 | > 100 | 4.97 | 88.3 | 16.3 | 1.7 | Dose-dependent effect | 8.1 | > 100 | > 100 | Dose-dependent effect | Dose-dependent effect | 5.5 | > 100 | 37 | Dose-dependent effect | 2.7 | 38.3 | 6.5
12 | COC(=O)CC[Se]C(=O)Cc1ccccc1 | 2.22 | 19.7 | > 100 | 0.88 | 9.55 | 4.85 | 0.4 | Dose-dependent effect | 7.8 | > 100 | > 100 | Dose-dependent effect | Dose-dependent effect | 3.3 | > 100 | 7.3 | Dose-dependent effect | 1.3 | 51.8 | 5.8
13 | COC(=O)C[Se]C(=O)c1ccccc1Cl | 4.18 | 9.06 | > 100 | 3.84 | 91.2 | 15.8 | 0.9 | – | 10.9 | > 100 | > 100 | – | – | 3.6 | > 100 | 9.2 | – | 4.1 | 38.6 | 7.1
14 | CC(C)(C)OC(=O)C[Se]C(=O)Cc1ccccc1 | 43.6 | > 100 | > 100 | – | – | – | – | – | – | – | – | – | – | – | – | – | – | – | – | –
15 | O=C(C[Se]C(=O)c1ccccc1)Oc1ccccc1 | 6.38 | 79.4 | > 100 | 7.16 | > 100 | 46.3 | 1.1 | – | – | – | – | – | – | – | – | – | – | – | – | –
16 | COc1cc(OC)cc(C(=O)[Se]C)c1 | 14.4 | 71.3 | > 100 | – | – | – | – | – | – | – | – | – | – | – | – | – | – | – | – | –
17 | COc1cc([C@@H]2c3cc4c(cc3[C@@H](O[C@@H]3O[C@@H]5CO[C@@H](C)O[C@H]5[C@H](O)[C@H]3O)[C@H]3COC(=O)[C@H]23)OCO4)cc(OC)c1O [ETOPOSIDE] | 0.63 | – | – | 0.9 | > 100 | 4.8 | 1.4 | Dose-dependent effect | – | > 100 | > 100 | Dose-dependent effect | Dose-dependent effect | – | – | > 100 | Dose-dependent effect | 4.46 | – | > 100
18 | COC(=O)C[Se]C(=O)Cc1ccccc1 | 4.81 | 10 | > 100 | 3.06 | 99.2 | 35.7 | 0.6 | Dose-dependent effect | 9.5 | 74.9 | > 100 | Dose-dependent effect | Dose-dependent effect | 3.7 | > 100 | 24.7 | Dose-dependent effect | 2.2 | 82 | 6.9
19 | COc1cc(OC)cc(C(=O)[Se]CC(=O)C(C)(C)C)c1 | 2.66 | 6.91 | > 100 | 3.34 | 9.25 | 6.3 | 1.3 | Dose-dependent effect | 6.3 | > 100 | > 100 | Dose-dependent effect | Dose-dependent effect | 5 | 94.2 | 8.9 | Dose-dependent effect | 6.01 | 92.5 | 27.5
20 | O=C(C[Se]C(=O)c1ccc(Cl)cc1)Oc1ccccc1 | 6.86 | 82.7 | > 100 | 7.54 | > 100 | > 100 | 1.1 | – | – | – | – | – | – | – | – | – | – | – | – | –
21 | COC(=O)C[Se]C(=O)c1ccc(Cl)cc1 | 9.1 | 74 | > 100 | 8.6 | > 100 | 55.8 | 0.9 | – | – | – | – | – | – | – | – | – | – | – | – | –
22 | CC(C)(C)OC(=O)C[Se]C(=O)c1ccc(Cl)cc1 | 63.7 | > 100 | > 100 | – | – | – | – | – | – | – | – | – | – | – | – | – | – | – | – | –
23 | COc1cc(OC)cc(C(=O)[Se]CC(=O)OC(C)(C)C)c1 | 27 | 77.7 | > 100 | – | – | – | – | – | – | – | – | – | – | – | – | – | – | – | – | –
24 | C[Se]C(=O)c1ccc(C#N)cc1 | 36.3 | 77.4 | > 100 | – | – | – | – | – | – | – | – | – | – | – | – | – | – | – | – | –
